The text below walks through data of PubChem BioAssay.

By viability is commonly meant a read-out of living cells in per cent, often relative to untreated cells. What is called inhibition is the change of the read-out against control, counted positive when it falls.

The nature of experiment [1]: Her2 expression decrease, cell viability multiplex – SKBR3 breast tumor cells, AlphaScreen, ATP viability, primary screen (AID 461;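 active = Her2 level under about 52% in both replicate screens, with viability over 70% of control, limit read from the data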;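 as to Her2 level: lower value means less Her2 protein in the cells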;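 as to viability: percent of carrier control wells set as 100% viability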). Conditions: SKBR3 Her2 protein level, 18-24 h, measured here: SKBR3 viability, ATP luminescence, at 10 µM. (In Alpha technology, singlet oxygen from a donor bead excites a nearby acceptor bead.)
Experiment [2] deals with Receptor tyrosine-protein kinase erbB-2 (Homo sapiens) (UniProt P04626). The description is as above. Conditions: 18-24 h, at 10 µM, stronger effect = lower value.
Sequence of Receptor tyrosine-protein kinase erbB-2 (Homo sapiens) (P04626 whole entry, looked up): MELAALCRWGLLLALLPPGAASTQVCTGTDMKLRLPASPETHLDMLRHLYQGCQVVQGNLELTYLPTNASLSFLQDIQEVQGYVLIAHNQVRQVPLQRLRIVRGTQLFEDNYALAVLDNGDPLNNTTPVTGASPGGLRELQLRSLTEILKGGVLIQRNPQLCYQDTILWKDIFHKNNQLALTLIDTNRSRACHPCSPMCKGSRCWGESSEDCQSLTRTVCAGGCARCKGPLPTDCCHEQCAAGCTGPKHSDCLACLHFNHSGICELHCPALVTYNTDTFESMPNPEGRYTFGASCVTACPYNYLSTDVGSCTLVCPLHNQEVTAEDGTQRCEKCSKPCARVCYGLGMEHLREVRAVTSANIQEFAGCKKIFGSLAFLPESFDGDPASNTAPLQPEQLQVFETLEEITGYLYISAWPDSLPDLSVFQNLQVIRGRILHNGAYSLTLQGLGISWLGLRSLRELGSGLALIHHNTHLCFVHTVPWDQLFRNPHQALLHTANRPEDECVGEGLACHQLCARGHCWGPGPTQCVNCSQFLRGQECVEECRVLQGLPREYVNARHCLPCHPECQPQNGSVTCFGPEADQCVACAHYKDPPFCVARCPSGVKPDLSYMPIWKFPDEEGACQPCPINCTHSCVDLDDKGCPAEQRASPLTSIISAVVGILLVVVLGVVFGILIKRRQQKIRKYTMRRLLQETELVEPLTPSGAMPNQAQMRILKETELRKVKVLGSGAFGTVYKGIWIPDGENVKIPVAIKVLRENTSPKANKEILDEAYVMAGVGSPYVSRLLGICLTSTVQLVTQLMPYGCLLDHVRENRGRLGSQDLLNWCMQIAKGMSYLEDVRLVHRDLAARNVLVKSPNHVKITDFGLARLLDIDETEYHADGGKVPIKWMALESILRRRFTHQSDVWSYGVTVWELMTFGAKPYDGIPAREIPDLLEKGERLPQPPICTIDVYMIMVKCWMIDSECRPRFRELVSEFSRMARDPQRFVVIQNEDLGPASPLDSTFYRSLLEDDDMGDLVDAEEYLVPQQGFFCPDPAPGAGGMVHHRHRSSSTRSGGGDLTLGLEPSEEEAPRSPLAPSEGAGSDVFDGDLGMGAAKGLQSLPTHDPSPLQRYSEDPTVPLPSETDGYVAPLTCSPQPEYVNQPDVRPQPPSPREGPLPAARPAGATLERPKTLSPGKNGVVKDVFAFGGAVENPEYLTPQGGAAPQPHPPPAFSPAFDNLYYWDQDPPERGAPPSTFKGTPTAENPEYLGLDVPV
Experiment [3] can be described thus: reduced viability of SK-BR-3 breast cancer cells – cell-based, 24 h, human, pilot screen (AID 572;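 active = viability at or below 10% of carrier control in both of two separate runs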;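 also: compound exposure lasted between 18 and 24 h rather than exactly 24 h; 100% = carrier-treated control wells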). Conditions: SK-BR-3 viability, CellTiter-Glo luminescence, at 10 µM, stronger effect = lower value. In general terms: ATP-based viability assays read luminescence as a measure of living cells.
The nature of experiment [4]: HUVEC growth inhibition – cell-based, human, primary screen (AID 575;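 active = viability at or below 30% in both replicate assays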;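 also: 100% = median of untreated cell wells with 0.1% DMSO on each plate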). Conditions: HUVEC proliferation, CellTiter-Glo luminescence, 72 h; at 10 µM; stronger effect = lower value. The gist of the method:
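Test system: primary human umbilical vein endothelial cells; medium: endothelial basal medium with 2% FBS plus growth supplements; dosing: 10 µM compound only; times: 72 h treatment at 37 °C; signal: CTG luminescence; read-out: % viability relative to median vehicle-well signal on each plate; control set: vehicle and MePR control wells; plate: 384-well, collagen-coated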

Experiment [5] is described as follows: H69AR cell proliferation blockers – human, duplicate replicates, primary screen (AID 580;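 active = viability at or under a set limit in both replicates, limit being median viability minus 3 SD, cut at about 48% in these data, passing the limit was not always enough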;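 also: 100% = mean luminescence of untreated wells and 0% = no signal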). To be noted: H69AR lung tumor cells viability, ATP luminescence, 72 h; at 10 µM; stronger effect = lower value.
Experiment [6] is described as follows: MRP1 drug-resistance reversers in H69AR cells – cell-based, doxorubicin co-treatment, pilot screen (AID 601). Conditions: CellTiter-Glo, 72 h, at 10 µM; for differential viability (reversal): stronger effect = higher value.
A short description of experiment [7]: yeast transport mutant growth inhibition pilot in 384-well plates, post-Golgi transport modulator project (AID 636; in the data active = inhibition above about 31%). Conditions: absorbance 615 nm, about 18 h, stronger effect = higher value.
Experiment [8] in a line: growth suppression of yeast trafficking mutant, preliminary HTS, modulators of trafficking downstream of Golgi apparatus project, 1536-format plate, OD 615 nm (AID 637; in the data active = inhibition above about 30%). To be noted: yeast transport mutant growth, absorbance 615 nm, 18 h; stronger effect = higher value.
Where [9] appears, read: H69AR cells + 2 uM doxorubicin, measured here: viability with 2 uM doxorubicin, stronger effect = lower value.
Where [10] appears, read: H69AR cells, compound alone cytotoxicity.

Active and inactive are the calls of the source.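 The calls were made as follows, unless noted: active = viability loss from added drug above about 55%, and viability with drug at most 40%, in both replicates (limit read from the data, passing the limit was not always enough); inconclusive = both conditions met in only one replicate; inactive = neither replicate meets both conditions.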

In the case of `CCCN1CCN(C(=O)Cn2c(=O)oc3cc(S(=O)(=O)NCc4ccccc4)ccc32)CC1`, the viability was 92.5% in experiment [1]; 92.5% (inactive) in experiment [3]; 85.6% (inactive) in experiment [4]; 95.3% (inactive) in experiment [5]; 87.5% in experiment [6] (setting [9]); 95.3% in experiment [6] (setting [10]). The Her2 level in experiment [2] is 95% (inactive). For the same molecule, the differential viability (reversal) in experiment [6] (H69AR cells + 2 uM doxorubicin) was 7.88% (inactive). Besides, the inhibition in experiment [7] was -2.67% (inactive); in experiment [8], -0.98% (inactive).
As for `CCOCCCNS(=O)(=O)c1ccc2c(c1)oc(=O)n2CC(=O)OCC`, the viability in experiment [1] is 107%; in experiment [3], 107% (inactive); in experiment [4] it was 104% (inactive); in experiment [5], 94.3% (inactive); in experiment [6] (setting [9]) it was 103%; in experiment [6] (setting [10]) it was 94.3%. Besides, the Her2 level in experiment [2] was 98.5% (inactive). Also, in experiment [6] (H69AR cells + 2 uM doxorubicin), the differential viability (reversal) was -8.29% (inactive). Moreover, the values for the inhibition in experiment [7] and in experiment [8] were -4.74% (inactive) and -1.27% (inactive), respectively.
With `O=C(CSc1nnc(Cc2cc(=O)[nH]c(=O)[nH]2)n1-c1ccccc1)NCC1CCCO1` (stereo not given), the viability in experiment [1] was 99%; in experiment [3], 99% (inactive); in experiment [4] it was 96.1% (inactive); in experiment [5] it was 98.4% (inactive); in experiment [6] (setting [9]) it was 95.4%; in experiment [6] (setting [10]) it was 98.4%. Also, the Her2 level in experiment [2] is 84.5% (inactive). Besides, the differential viability (reversal) in experiment [6] (H69AR cells + 2 uM doxorubicin) was 3.05% (inactive). In addition, the inhibition in experiment [7] is -6.8% (inactive); in experiment [8] it was -1.11% (inactive).
For the molecule `COc1cc(OC)cc(C(=O)NCCN2CCOCC2)c1`, the viability was 105% in experiment [1]; 105% (inactive) in experiment [3]; 98.3% (inactive) in experiment [4]; 94.1% (inactive) in experiment [5]; 92.6% in experiment [6] (setting [9]); 94.1% in experiment [6] (setting [10]). Further, the Her2 level in experiment [2] is 92% (inactive). Also, in experiment [6] (H69AR cells + 2 uM doxorubicin), the differential viability (reversal) was 1.49% (inactive). Further, the values for the inhibition in experiment [7] and in experiment [8] were -4.47% (inactive) and -4.36% (inactive), respectively.
For `CCOc1ccc2[nH]c(=O)c(C(c3nnnn3Cc3ccco3)N3CCC(C)CC3)cc2c1` (stereo not given), the viability was 80.5% in experiment [1]; 80.5% (inactive) in experiment [3]; 82.3% (inactive) in experiment [4]; 85.7% (inactive) in experiment [5]; 87.7% in experiment [6] (setting [9]); 85.7% in experiment [6] (setting [10]). In addition, in experiment [2], the Her2 level was 81.5% (inactive). Moreover, the differential viability (reversal) in experiment [6] (H69AR cells + 2 uM doxorubicin) is -1.93% (inactive). The inhibition in experiment [7] was -5.34% (inactive); in experiment [8] it was 3.02% (inactive).
With `COc1ccc(-c2onc(C)c2-c2ccccc2)c(O)c1`, the viability in experiment [1] was 99.5%; in experiment [3], 99.5% (inactive); in experiment [4], 79.6% (inactive); in experiment [5], 18.5% (active); in experiment [6] (setting [9]), 62.9%; in experiment [6] (setting [10]), 18.5%. In addition, the Her2 level in experiment [2] was 73% (inactive). Moreover, in experiment [6] (H69AR cells + 2 uM doxorubicin), the differential viability (reversal) is -44.4% (inactive). Further, the values for the inhibition in experiment [7] and in experiment [8] were -4.53% (inactive) and 0.32% (inactive), respectively.
Consider `Cc1cc(C)cc(OCCCC(=O)O)c1`, for which the viability was 114% in experiment [1]; 114% (inactive) in experiment [3]; 67.9% (inactive) in experiment [4]; 95.3% (inactive) in experiment [5]; 91.8% in experiment [6] (setting [9]); 95.3% in experiment [6] (setting [10]). Besides, the Her2 level in experiment [2] was 97% (inactive). Also, the differential viability (reversal) in experiment [6] (H69AR cells + 2 uM doxorubicin) is 3.5% (inactive). In addition, the inhibition in experiment [7] was -5.6% (inactive); in experiment [8], -0.16% (inactive).
As for `COc1ccc(C2N(C(=O)c3ccccc3)CCN2C(=O)c2ccccc2)cc1`, the viability in experiment [1] was 114%; in experiment [3], 114% (inactive); in experiment [4], 113% (inactive); in experiment [5] it was 103% (inactive); in experiment [6] (setting [9]) it was 100%; in experiment [6] (setting [10]), 103%. In addition, the Her2 level in experiment [2] was 103% (inactive). In addition, the differential viability (reversal) in experiment [6] (H69AR cells + 2 uM doxorubicin) is 2.48% (inactive). Further, the figures for the inhibition in experiment [7] and in experiment [8] were -1.04% (inactive) and 5.41% (inactive), respectively.
On to `COc1ccc(-n2nnnc2-c2cccc(OC)c2)cc1`, for which the viability in experiment [1] is 102%; in experiment [3] it was 102% (inactive); in experiment [4] it was 45.3% (inactive); in experiment [5], 34.5% (active); in experiment [6] (setting [9]), 61.1%; in experiment [6] (setting [10]) it was 34.5%. The Her2 level in experiment [2] is 87.5% (inactive). For the same molecule, in experiment [6] (H69AR cells + 2 uM doxorubicin), the differential viability (reversal) was -26.5% (inactive). For the same molecule, the inhibition in experiment [7] was -5.95% (inactive); in experiment [8], -1% (inactive).
With `COc1ccccc1-c1nc2n(n1)C(c1cccs1)C(C(=O)Nc1cccnc1)=C(C)N2` (stereo not given), the viability in experiment [1] is 83.5%; in experiment [3], 83.5% (inactive); in experiment [4], 97.9% (inactive); in experiment [5] it was 87.1% (inactive); in experiment [6] (setting [9]) it was 87%; in experiment [6] (setting [10]) it was 87.1%. In addition, the Her2 level in experiment [2] is 95.5% (inactive). Further, the differential viability (reversal) in experiment [6] (H69AR cells + 2 uM doxorubicin) was 0.115% (inactive). Moreover, the inhibition in experiment [7] is -2.43% (inactive); in experiment [8], -4.92% (inactive).
Take `CC(=O)c1cc(Cl)ccc1OC(=O)c1ccco1`: the viability in experiment [1] was 106%; in experiment [3], 106% (inactive); in experiment [4], 95.3% (inactive); in experiment [5], 89.2% (inactive); in experiment [6] (setting [9]) it was 92.5%; in experiment [6] (setting [10]), 89.2%. Besides, the Her2 level in experiment [2] was 92.5% (inactive). Besides, the differential viability (reversal) in experiment [6] (H69AR cells + 2 uM doxorubicin) is -3.25% (inactive). In addition, the inhibition in experiment [7] was -0.65% (inactive); in experiment [8], -4.43% (inactive).
Consider `O=C(Nc1c(-c2ccccc2)nc2ccccn12)c1ccco1`, for which the viability in experiment [1] was 95%; in experiment [3], 95% (inactive); in experiment [4] it was 109% (inactive); in experiment [5], 103% (inactive); in experiment [6] (setting [9]), 86.9%; in experiment [6] (setting [10]) it was 103%. Besides, the Her2 level in experiment [2] is 106% (inactive). The differential viability (reversal) in experiment [6] (H69AR cells + 2 uM doxorubicin) is 16.5% (inactive). Further, the inhibition is -0.92% (inactive) in experiment [7] and -4.55% (inactive) in experiment [8].
Regarding `Cc1ccc(S(=O)(=O)CCc2nnc(NC(=O)c3cnccn3)s2)cc1`, the viability in experiment [1] is 97.5%; in experiment [3] it was 97.5% (inactive); in experiment [4], 116% (inactive); in experiment [5], 99.6% (inactive); in experiment [6] (setting [9]), 97.6%; in experiment [6] (setting [10]), 99.6%. In addition, the Her2 level in experiment [2] was 87% (inactive). For the same molecule, the differential viability (reversal) in experiment [6] (H69AR cells + 2 uM doxorubicin) was 1.94% (inactive). The inhibition in experiment [7] is -4.13% (inactive); in experiment [8], 3.93% (inactive).
On to `Cc1oc(-c2ccccc2F)nc1CS(=O)(=O)CC(=O)NCCCN1CCc2ccccc2C1`, for which the viability in experiment [1] is 81.5%; in experiment [3], 81.5% (inactive); in experiment [4], 56.5% (inactive); in experiment [5], 79.9% (inactive); in experiment [6] (setting [9]), 89.1%; in experiment [6] (setting [10]), 79.9%. Further, the Her2 level in experiment [2] was 81.5% (inactive). Further, in experiment [6] (H69AR cells + 2 uM doxorubicin), the differential viability (reversal) is -9.14% (inactive). Further, the inhibition in experiment [7] was -1.6% (inactive); in experiment [8], -1.97% (inactive).
